Experimental data published in article PMC3226999 (Food chemistry, 2012).
Entries after “also recorded” stand apart in the source; their conditions may differ.

Columns and labels:
[1] = system: caspase-3 and −7 activity in MDA-MB-231 cells; assay: Caspase-Glo 3/7 luminometric assay in cells; type: cell-based, human; conditions: for reduction of staurosporine-induced caspase-3/−7 activity: 1 μM staurosporine plus flavonoid 200, 100, 25 μM, 24 h (Figure 3B); for caspase-3 or −7 activity in treated cells versus DMSO control: 200 μM flavonoid or 1 μM staurosporine, 24 h (Figure 3A)
Procedure, shortened: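 MDA-MB-231 cells were grown in high-glucose DMEM with 10% BGS at 37 °C and 5% CO2. They were seeded at 0.5 × 10^4 cells/well, then treated after 24 h with test compound and/or staurosporine for 24 h. Alternatively, medium was replaced with 200 μM compound plus 1 μM staurosporine just before assay. Caspase-3/7 activity was read by Caspase-Glo 3/7 luminescence as fold activation over DMSO-treated cells (n=3, standard error of margin, t-test).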

[2] = system: purified recombinant caspase-1, −3, and −7; assay: Preliminary survey of inhibition of purified recombinant activated caspases; type: biochemical; conditions: for inhibition of purified caspase-1, −3, or −7 activity: 200 μM, 100 μM, 50 μM flavonoid (Figure 4); for caspase specificity: among caspase-1, −3, −7
[3] = target: T1, recombinant caspase-3 (Homo sapiens, UniProt P42574); type: biochemical
T1 sequence (P42574 29-175 limits assumed): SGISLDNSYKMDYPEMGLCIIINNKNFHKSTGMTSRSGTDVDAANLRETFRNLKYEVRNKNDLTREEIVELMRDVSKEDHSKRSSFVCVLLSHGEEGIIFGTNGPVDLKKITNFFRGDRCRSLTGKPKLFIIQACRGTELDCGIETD
T1 sequence (P42574 176-277 limits assumed): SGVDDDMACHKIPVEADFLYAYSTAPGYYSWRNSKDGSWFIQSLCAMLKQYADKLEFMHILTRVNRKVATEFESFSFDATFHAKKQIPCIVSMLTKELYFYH

SMILES	reduction of staurosporine-induced caspase-3/−7 activity [1]	caspase-3 or −7 activity in treated cells versus DMSO control [1]	inhibition of purified caspase-1, −3, or −7 activity [2]	IC50 [3]	type of caspase inhibition ([2]; Lineweaver-Burk plots, caspase-1, −3, −7)	caspase specificity [2]
O=c1cc(-c2ccc(O)cc2)oc2cc(O)cc(O)c12 [Apigenin, apigenin]	reduction in activity was dose dependent	decrease in caspase-3 or −7 activity	did not exhibit strong dose-dependent inhibition	–	–	–
O.Oc1cc(O)c2c(c1)O[C@H](c1ccc(O)c(O)c1)[C@@H](O)C2 [Catechin, catechin]	–	–	did not exhibit strong dose-dependent inhibition	–	–	–
O=c1cc(-c2ccccc2)oc2cc(O)cc(O)c12 [Chrysin, chrysin]	–	–	did not exhibit strong dose-dependent inhibition	–	–	–
O=c1c(-c2ccc(O)cc2)coc2cc(O)ccc12 [Daidzein, daidzein]	–	–	did not exhibit strong dose-dependent inhibition; also recorded: unable to inhibit caspase activity	–	–	–
O=c1c(-c2ccc(O)cc2)coc2cc(O)cc(O)c12 [Genistein, genistein]	–	–	unable to inhibit caspase activity	–	–	–
O=c1c(O)c(-c2ccc(O)cc2)oc2cc(O)cc(O)c12 [Kaempferol, kaempferol]	reduction in activity was dose dependent	decrease in caspase-3 or −7 activity	significant, dose-dependent inhibition	–	–	–
O=c1cc(-c2ccc(O)c(O)c2)oc2cc(O)cc(O)c12 [Luteolin, luteolin]	reduction in activity was dose dependent	decrease in caspase-3 or −7 activity	significant, dose-dependent inhibition	–	–	–
O=c1c(O)c(-c2cc(O)c(O)c(O)c2)oc2cc(O)cc(O)c12 [Myricetin, myricetin]	able to reduce the staurosporine-induced activity	–	significant, dose-dependent inhibition; also recorded: one of the more potent inhibitors	25 µM	competitive	specificity for caspase-1
O=C1C[C@@H](c2ccc(O)cc2)Oc2cc(O)cc(O)c21 [Narigenin, naringenin]	–	–	did not exhibit strong dose-dependent inhibition	–	–	–
O=c1c(O)c(-c2ccc(O)c(O)c2)oc2cc(O)cc(O)c12 [Quercetin, quercetin]	able to reduce the staurosporine-induced activity	increase caspase-3 or −7 activity only slightly	significant, dose-dependent inhibition	–	–	specificity for caspase-3
CN[C@@H]1C[C@H]2O[C@@](C)([C@@H]1OC)n1c3ccccc3c3c4c(c5c6ccccc6n2c5c31)C(=O)NC4 [Staurosporine, staurosporine, reference compound]	–	very strong caspase-3 or −7 activation	–	–	–	–
